Assay results as given in ChEMBL document CHEMBL1148425, “New fatty acid oxidation inhibitors with increased potency lacking adverse metabolic and electrophysiological properties” (Bioorg Med Chem Lett, 2004).

Experiments:
[1] = Metabolic stability (% remaining at 30 mins) in human S9.; format: ADME; conditions: human S9 fraction
Outline: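 Incubated 30 min with human liver S9 (2 mg/mL protein, NADH added), n=2. Reported as % parent remaining.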

[2] = target: T1, Peroxisomal acyl-coenzyme A oxidase 1 (Rattus norvegicus) (UniProt P07872); experiment: Inhibition of rat heart mitochondrial Palmitoyl-CoA oxidation at 30 uM
T1 sequence (whole entry): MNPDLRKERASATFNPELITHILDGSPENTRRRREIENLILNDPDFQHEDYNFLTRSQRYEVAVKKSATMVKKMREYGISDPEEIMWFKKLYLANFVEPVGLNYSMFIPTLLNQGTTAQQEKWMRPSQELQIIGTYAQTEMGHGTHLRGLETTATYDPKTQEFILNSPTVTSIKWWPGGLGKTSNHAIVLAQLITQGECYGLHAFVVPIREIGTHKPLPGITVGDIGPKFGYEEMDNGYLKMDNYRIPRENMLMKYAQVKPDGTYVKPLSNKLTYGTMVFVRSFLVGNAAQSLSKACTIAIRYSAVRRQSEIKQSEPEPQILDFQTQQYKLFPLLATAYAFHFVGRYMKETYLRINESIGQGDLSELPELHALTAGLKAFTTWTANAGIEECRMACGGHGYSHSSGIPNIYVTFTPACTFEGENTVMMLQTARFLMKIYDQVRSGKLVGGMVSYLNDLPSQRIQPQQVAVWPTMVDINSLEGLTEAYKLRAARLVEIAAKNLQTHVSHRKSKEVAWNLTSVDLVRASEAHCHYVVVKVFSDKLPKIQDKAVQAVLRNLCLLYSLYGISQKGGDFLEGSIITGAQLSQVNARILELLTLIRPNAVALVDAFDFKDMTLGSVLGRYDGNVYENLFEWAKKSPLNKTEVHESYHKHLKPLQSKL
Outline: (§1)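 Rat heart mitochondrial preparations incubated with 1-[¹⁴C]-palmitoylCoA as the long-chain fatty acid oxidation substrate. Oxidation inhibition was reported as % inhibition at the listed test concentration, averaged from two or three measurements.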

[3] = Clearance of compound in rat after 1 mg/kg i.v. administration; format: ADME, organism-based; parameters: dose 1 mg/kg, route intravenous; conditions: plasma, iv, read-out: Clp
[4] = Volume of distribution of compound in rat after 1 mg/kg i.v. administration; format: ADME, organism-based; parameters: dose 1 mg/kg, route intravenous; conditions: in vivo, iv, read-out: Vdss
[5] = Oral bioavailability in rat (dose 2 mg/kg); format: ADME, organism-based; conditions: in vivo
[6] = Total concentration in rat after 1 mg/kg i.v. administration in 24 hours; format: ADME, organism-based; parameters: dose 1 mg/kg, route intravenous; conditions: in vivo, iv
[7] = Total concentration in rat after 2 mg/kg peroral administration in 24 hours; format: ADME, organism-based; parameters: dose 2 mg/kg, route oral; conditions: in vivo, po
[8] = Maximum concentration in rat after 2 mg/kg peroral administration; format: ADME, organism-based; parameters: dose 2 mg/kg, route oral; conditions: in vivo, po
[9] = Time to reach maximum concentration in rat after 2 mg/kg peroral administration; 4-6; format: ADME, organism-based; parameters: dose 2 mg/kg, route oral; conditions: in vivo, po
[10] = Half life in rat after 1 mg/kg i.v. administration; format: ADME, organism-based; parameters: dose 1 mg/kg, route intravenous; conditions: in vivo, iv
[11] = Half life in rat after 2 mg/kg peroral administration; format: ADME, organism-based; parameters: dose 2 mg/kg, route oral; conditions: in vivo, po
[12] = organism: Cavia porcellus; experiment: Electrophysiological effect on isolated guinea pig heart as change in coronary perfusion pressure at 10 uM; format: functional
[13] = organism: Cavia porcellus; experiment: Electrophysiological effect on isolated guinea pig heart as change in coronary perfusion pressure at 3 uM; format: functional
[14] = organism: Cavia porcellus; experiment: Electrophysiological effect on isolated guinea pig heart as change in H-V interval at 10 uM; format: functional
[15] = organism: Cavia porcellus; experiment: Electrophysiological effect on isolated guinea pig heart as change in H-V interval at 3 uM; format: functional
[16] = organism: Cavia porcellus; experiment: Electrophysiological effect on isolated guinea pig heart as change in S-H interval at 10 uM; format: functional
[17] = organism: Cavia porcellus; experiment: Electrophysiological effect on isolated guinea pig heart as change in S-H interval at 3 uM; format: functional
[18] = target: T2, Cytochrome P450 3A4 (Homo sapiens, UniProt P08684); experiment: Inhibition of human cytochrome P450 3A4
T2 sequence (P08684 whole entry): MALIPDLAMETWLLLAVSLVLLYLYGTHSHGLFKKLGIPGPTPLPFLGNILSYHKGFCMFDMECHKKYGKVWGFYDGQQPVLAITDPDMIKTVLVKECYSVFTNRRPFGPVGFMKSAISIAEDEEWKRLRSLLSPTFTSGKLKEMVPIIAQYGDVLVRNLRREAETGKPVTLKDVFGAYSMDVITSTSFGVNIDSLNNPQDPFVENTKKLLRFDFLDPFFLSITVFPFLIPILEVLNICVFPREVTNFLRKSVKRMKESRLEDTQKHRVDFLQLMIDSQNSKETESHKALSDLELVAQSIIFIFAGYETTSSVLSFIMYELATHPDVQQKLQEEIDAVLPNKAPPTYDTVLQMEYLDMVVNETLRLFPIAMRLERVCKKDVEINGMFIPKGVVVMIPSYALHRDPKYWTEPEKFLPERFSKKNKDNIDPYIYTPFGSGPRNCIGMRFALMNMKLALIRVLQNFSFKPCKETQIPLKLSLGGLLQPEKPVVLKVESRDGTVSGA

[19] = target: T3, Cytochrome P450 1A2 (Homo sapiens, UniProt P05177); experiment: Inhibition of human cytochrome P450 1A2
T3 sequence (P05177 whole entry): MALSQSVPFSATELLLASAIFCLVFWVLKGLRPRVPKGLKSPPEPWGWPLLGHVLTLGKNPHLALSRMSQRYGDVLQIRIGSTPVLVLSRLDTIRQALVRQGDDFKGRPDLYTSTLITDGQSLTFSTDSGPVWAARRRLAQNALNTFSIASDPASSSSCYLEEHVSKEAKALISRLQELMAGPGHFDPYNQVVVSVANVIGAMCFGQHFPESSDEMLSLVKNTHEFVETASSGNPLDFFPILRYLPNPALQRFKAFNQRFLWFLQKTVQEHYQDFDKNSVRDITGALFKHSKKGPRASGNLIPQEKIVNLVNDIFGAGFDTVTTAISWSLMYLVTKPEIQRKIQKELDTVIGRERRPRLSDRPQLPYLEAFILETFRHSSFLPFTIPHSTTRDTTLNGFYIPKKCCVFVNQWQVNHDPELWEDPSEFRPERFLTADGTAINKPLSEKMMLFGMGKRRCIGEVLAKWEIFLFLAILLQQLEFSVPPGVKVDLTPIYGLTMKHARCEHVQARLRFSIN

[20] = target: Cytochrome P450 2C9 (Homo sapiens, UniProt P11712); experiment: Inhibition of cytochrome P450 2C9 (human)
Cytochrome P450 2C9, sequence (P11712 whole entry): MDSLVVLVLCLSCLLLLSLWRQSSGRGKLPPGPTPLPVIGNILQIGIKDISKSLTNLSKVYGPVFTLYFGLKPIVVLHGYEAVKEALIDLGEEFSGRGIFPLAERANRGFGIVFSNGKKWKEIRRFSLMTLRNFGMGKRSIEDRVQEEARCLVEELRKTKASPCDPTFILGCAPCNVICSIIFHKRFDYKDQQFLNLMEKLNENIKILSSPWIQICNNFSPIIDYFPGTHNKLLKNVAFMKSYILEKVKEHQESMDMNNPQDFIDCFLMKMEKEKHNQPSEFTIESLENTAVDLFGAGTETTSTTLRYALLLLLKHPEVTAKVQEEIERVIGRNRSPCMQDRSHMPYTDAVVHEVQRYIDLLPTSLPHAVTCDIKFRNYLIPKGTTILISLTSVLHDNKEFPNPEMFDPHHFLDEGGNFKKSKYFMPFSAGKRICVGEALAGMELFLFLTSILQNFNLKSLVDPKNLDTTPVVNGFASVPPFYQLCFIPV

[21] = target: T1, Peroxisomal acyl-coenzyme A oxidase 1 (Rattus norvegicus); experiment: Inhibition of rat heart mitochondrial Palmitoyl-CoA oxidation at 100 uM; outline: as §1
[22] = Time to reach maximum concentration in rat after 2 mg/kg peroral administration; format: ADME, organism-based; parameters: dose 2 mg/kg, route oral; conditions: in vivo, po
[23] = target: T2, Cytochrome P450 3A4; experiment: Inhibition of cytochrome P450 3A4 (human)

Cc1nc2cc(OC[C@H](O)CN3CCN(CC(=O)Nc4cccc5cccnc45)CC3)ccc2s1
remaining at 0.5 h [1]: 12%

Cc1nc2cc(OC[C@H](O)CN3CCN(CC(=O)Nc4ccc5c(c4)CCC5)CC3)ccc2s1
remaining at 0.5 h [1]: 15%

Cc1nc2cc(OC[C@H](O)CN3CCN(CC(=O)N[C@H](C)c4cccc5ccccc45)CC3)ccc2s1
inhibition [2]: 24%

Cc1nc2cc(OC[C@H](O)CN3CCN(CC(=O)N[C@H](C)c4ccc5ccccc5c4)CC3)ccc2s1
remaining at 0.5 h [1]: 45%

Cc1nc2cc(OC[C@H](O)CN3CCN(CC(=O)Nc4cccc5ccccc45)CC3)ccc2s1
remaining at 0.5 h [1]: 50%

Cc1nc2cc(OC[C@H](O)CN3CCN(CC(=O)N[C@H](C)c4ccc(F)cc4)CC3)ccc2s1
inhibition [2]: 40%

Cc1nc2cc(OC[C@H](O)CN3CCN(CC(=O)Nc4ccc(C(F)(F)F)cc4)CC3)ccc2s1
remaining at 0.5 h [1]: 28%

Cc1nc2cc(OC[C@H](O)CN3CCN(CC(=O)NCc4ccc(Cl)cc4)CC3)ccc2s1
remaining at 0.5 h [1]: 16%

CCn1c2ccccc2c2cc(NC(=O)CN3CCN(C[C@@H](O)COc4ccc5sc(C)nc5c4)CC3)ccc21
clearance [3]: 13.5 mL/min/kg
Vd [4]: 3.4 L/kg
bioavailability [5]: 17.5%
AUC at 24 h [6]: 1320 ng·h/mL
AUC at 24 h [7]: 230 ng·h/mL
remaining at 0.5 h [1]: 62%
Cmax [8]: 26.3 ng/mL
Tmax [9]: 6 h
half-life [10]: 3 h
half-life [11]: 2.6 h
Delta CPP [12]: -0.4 mmHg
Delta CPP [13]: 0.7 mmHg
Delta H-V [14]: 0 ms
Delta H-V [15]: 0 ms
Delta S-H [16]: 1 ms
Delta S-H [17]: 0 ms
IC50 [18]: 39 µM
IC50 [19]: > 100 µM
IC50 [20]: > 100 µM

Cc1nc2cc(OC[C@H](O)CN3CCN(CC(=O)N[C@@H]4CCc5ccccc54)CC3)ccc2s1
inhibition [2]: 50%

Cc1nc2cc(OC[C@H](O)CN3CCN(CC(=O)Nc4ccccc4-c4ccccc4)CC3)ccc2s1
inhibition [2]: 39%

Cc1nc2cc(OC[C@H](O)CN3CCN(CC(=O)Nc4ccc(C(N)=O)cc4)CC3)ccc2s1
inhibition [21]: 35%

Cc1nc2cc(OC[C@H](O)CN3CCN(CC(=O)NC4Cc5ccccc5C4)CC3)ccc2s1
remaining at 0.5 h [1]: 2%

Cc1nc2cc(OC[C@H](O)CN3CCN(CC(=O)NC4CCCCC4)CC3)ccc2s1
remaining at 0.5 h [1]: 37%

Cc1nc2cc(OC[C@H](O)CN3CCN(CC(=O)Nc4cccc5ncccc45)CC3)ccc2s1
remaining at 0.5 h [1]: 2%

Cc1nc2cc(OC[C@H](O)CN3CCN(CC(=O)N[C@@H](C)c4ccc5ccccc5c4)CC3)ccc2s1
remaining at 0.5 h [1]: 14%

Cc1nc2cc(OC[C@H](O)CN3CCN(CC(=O)Nc4ccccc4)CC3)ccc2s1
remaining at 0.5 h [1]: 47%

Cc1nc2cc(OC[C@H](O)CN3CCN(CC(=O)Nc4ccc5c(c4)CCCC5)CC3)ccc2s1
remaining at 0.5 h [1]: 2%

Cc1nc2cc(OC[C@H](O)CN3CCN(CC(=O)Nc4ccc(Cl)c(C(F)(F)F)c4)CC3)ccc2s1
remaining at 0.5 h [1]: 25%

Cc1nc2cc(OC[C@H](O)CN3CCN(CC(=O)Nc4c(C)cccc4C)CC3)ccc2s1
clearance [3]: 54.5 mL/min/kg
Vd [4]: 6.2 L/kg
bioavailability [5]: 19.5%
AUC at 24 h [6]: 313 ng·h/mL
AUC at 24 h [7]: 61.1 ng·h/mL
remaining at 0.5 h [1]: 50%
Cmax [8]: 26.1 ng/mL
Tmax [22]: 0.83 h
half-life [10]: 1.4 h
half-life [11]: 1.2 h
Delta CPP [13]: -8 mmHg
Delta H-V [15]: 4 ms
Delta S-H [17]: 3 ms
IC50 [18]: 23 µM
IC50 [19]: > 100 µM
IC50 [20]: > 100 µM

Cc1nc2cc(OC[C@H](O)CN3CCN(CC(=O)Nc4cccc(-c5ccccc5)c4)CC3)ccc2s1
remaining at 0.5 h [1]: 58%
Delta CPP [13]: -4.3 mmHg
Delta H-V [15]: 0 ms
Delta S-H [17]: 3 ms
IC50 [19]: 6 µM
IC50 [20]: 24 µM
IC50 [23]: 37 µM

Cc1nc2cc(OC[C@H](O)CN3CCN(CC(=O)NCCc4ccccc4)CC3)ccc2s1
remaining at 0.5 h [1]: 27%

Cc1nc2cc(OC[C@H](O)CN3CCN(CC(=O)Nc4cccc(Oc5ccccc5)c4)CC3)ccc2s1
remaining at 0.5 h [1]: 15%

Cc1nc2cc(OC[C@H](O)CN3CCN(CC(=O)N[C@@H](C)c4ccc(F)cc4)CC3)ccc2s1
remaining at 0.5 h [1]: 10%

Cc1nc2cc(OC[C@H](O)CN3CCN(CC(=O)Nc4ccc(Cl)c(Cl)c4)CC3)ccc2s1
remaining at 0.5 h [1]: 29%

Cc1nc2cc(OC[C@H](O)CN3CCN(CC(=O)Nn4nnc5ccccc54)CC3)ccc2s1
inhibition [2]: 16%

Cc1nc2cc(OC[C@H](O)CN3CCN(CC(=O)Nc4ccc(C#N)cc4)CC3)ccc2s1
inhibition [2]: 42%

Cc1nc2cc(OC[C@H](O)CN3CCN(CC(=O)N[C@@H](C)c4ccccc4)CC3)ccc2s1
remaining at 0.5 h [1]: 23%

Cc1nc2cc(OC[C@H](O)CN3CCN(CC(=O)N[C@@H](C)c4cccc5ccccc45)CC3)ccc2s1
remaining at 0.5 h [1]: 10%

Cc1nc2cc(OC[C@H](O)CN3CCN(CC(=O)Nc4cccc5nsnc45)CC3)ccc2s1
remaining at 0.5 h [1]: 11%

COc1ccc(NC(=O)CN2CCN(C[C@@H](O)COc3ccc4sc(C)nc4c3)CC2)cc1
remaining at 0.5 h [1]: 41%

Cc1nc2cc(OC[C@H](O)CN3CCN(CC(=O)N[C@H]4CCCc5ccccc54)CC3)ccc2s1
remaining at 0.5 h [1]: 2%

Cc1nc2cc(OC[C@H](O)CN3CCN(CC(=O)Nc4ccc(-c5ccccc5)cc4)CC3)ccc2s1
remaining at 0.5 h [1]: 63%
Delta CPP [13]: -6.6 mmHg
Delta H-V [15]: 0.5 ms
Delta S-H [17]: 5 ms
IC50 [19]: 31 µM
IC50 [20]: 30 µM
IC50 [23]: 7.9 µM

Cc1nc2cc(OC[C@H](O)CN3CCN(CC(=O)N[C@H](C)c4ccccc4)CC3)ccc2s1
inhibition [2]: 23%

Cc1nc2cc(OC[C@H](O)CN3CCN(CC(=O)Nc4cc(Cl)c(Cl)c(Cl)c4)CC3)ccc2s1
remaining at 0.5 h [1]: 34%

Cc1nc2cc(OC[C@H](O)CN3CCN(CC(=O)N[C@H]4CCc5ccccc54)CC3)ccc2s1
remaining at 0.5 h [1]: 1%

Cc1nc2cc(OC[C@H](O)CN3CCN(CC(=O)Nc4cccc5[nH]ccc45)CC3)ccc2s1
remaining at 0.5 h [1]: 35%

Cc1nc2cc(OC[C@H](O)CN3CCN(CC(=O)Nc4ccccc4Oc4ccccc4)CC3)ccc2s1
inhibition [2]: 34%

Cc1nc2cc(OC[C@H](O)CN3CCN(CC(=O)Nc4ccc(Oc5ccccc5)cc4)CC3)ccc2s1
remaining at 0.5 h [1]: 18%

Cc1cc(NC(=O)CN2CCN(C[C@@H](O)COc3ccc4sc(C)nc4c3)CC2)c2ccccc2n1
inhibition [2]: 40%

Cc1nc2cc(OC[C@H](O)CN3CCN(CC(=O)NCC4CCCCC4)CC3)ccc2s1
remaining at 0.5 h [1]: 29%

Cc1nc2cc(OC[C@H](O)CN3CCN(CC(=O)Nc4ccc(Oc5ccc(Cl)cc5)cc4)CC3)ccc2s1
remaining at 0.5 h [1]: 64%

Cc1ccc(NC(=O)CN2CCN(C[C@@H](O)COc3ccc4sc(C)nc4c3)CC2)cc1
remaining at 0.5 h [1]: 51%
